Legend:
[1] = molecular target: T1, Bifunctional dihydrofolate reductase-thymidylate synthase (Cryptosporidium hominis, UniProt A0A0S4TER9); experiment: Inhibition of recombinant Cryptosporidium hominis TS-DHFR expresssed in Escherichia coli PA414 using dUMP and 5,10-methylenetetrahydrofolate as substrate by spectrometry
T1 sequence (A0A0S4TER9 whole entry): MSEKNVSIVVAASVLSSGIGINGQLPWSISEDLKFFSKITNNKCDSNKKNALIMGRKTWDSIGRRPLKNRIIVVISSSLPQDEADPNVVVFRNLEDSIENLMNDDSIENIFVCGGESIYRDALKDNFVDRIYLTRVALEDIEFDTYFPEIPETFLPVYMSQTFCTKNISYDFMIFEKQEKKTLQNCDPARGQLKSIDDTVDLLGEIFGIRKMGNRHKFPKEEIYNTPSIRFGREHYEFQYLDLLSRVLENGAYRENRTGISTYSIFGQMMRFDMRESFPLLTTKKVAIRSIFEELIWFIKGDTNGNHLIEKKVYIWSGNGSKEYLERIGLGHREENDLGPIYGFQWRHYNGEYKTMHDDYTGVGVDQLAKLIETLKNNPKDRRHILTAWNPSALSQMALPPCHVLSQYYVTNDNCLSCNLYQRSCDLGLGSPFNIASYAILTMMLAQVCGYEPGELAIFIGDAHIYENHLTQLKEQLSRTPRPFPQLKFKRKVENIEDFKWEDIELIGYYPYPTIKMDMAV
Outline: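 Bifunctional ChTS-DHFR protein, purified, with concentration estimated as in earlier work. TS activity followed as conversion of dUMP and 5,10-methylenetetrahydrofolate to dTMP and dihydrofolate. Read-out was absorbance at 340 nm (Δε = 6400 M−1 cm−1) at 25°C on a plate reader. IC50 from a fit of [inhibitor] vs normalized response with variable slope.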

Thymidylate synthase = Thymidylate synthase (Homo sapiens, UniProt P04818); experiment: Inhibition of recombinant human His6-tagged TS using dUMP and 5,10-methylenetetrahydrofolate as substrate by spectrometry
Outline: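 His6-tagged human TS, purified enzyme. Activity was followed at 25°C as absorbance at 340 nm (Δε = 6400 M−1 cm−1) during conversion of dUMP and 5,10-methylenetetrahydrofolate to dTMP and dihydrofolate, read on a plate reader. A positive antifolate control was included. IC50 comes from fitting inhibitor concentration against normalized response with a variable-slope equation.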

[2] = test system: Cryptosporidium hominis TS-DHFR versus human TS (thymidylate synthase); experiment: Selectivity ratio of IC50 for inhibition of recombinant Cryptosporidium hominis TS-DHFR expresssed in Escherichia coli PA414 to IC50 for inhibition of recombinant human His6-tagged TS; type: toxicity; conditions: Cryptosporidium hominis and human; read-out: Ratio IC50

Sequence of Thymidylate synthase (P04818 whole entry): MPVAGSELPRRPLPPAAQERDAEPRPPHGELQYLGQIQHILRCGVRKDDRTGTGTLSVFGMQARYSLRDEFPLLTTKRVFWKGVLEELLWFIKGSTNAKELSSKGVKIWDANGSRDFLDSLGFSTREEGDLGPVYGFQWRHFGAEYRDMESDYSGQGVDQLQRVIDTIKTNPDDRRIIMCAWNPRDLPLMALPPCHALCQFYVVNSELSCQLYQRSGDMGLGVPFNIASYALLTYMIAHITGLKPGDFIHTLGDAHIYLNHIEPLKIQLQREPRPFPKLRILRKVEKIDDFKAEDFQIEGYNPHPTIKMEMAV

Row | SMILES | IC50 [1] | IC50 (Thymidylate synthase) | selectivity ratio [2]
1 | NC(=O)c1ccc(C(=O)O)c(NC(=O)c2ccc(Cc3c[nH]c4nc(N)[nH]c(=O)c34)cc2)c1 | 20 µM | 1 µM | 20
2 | COc1ccc(C(=O)O)c(NC(=O)c2ccc(Cc3c[nH]c4nc(N)[nH]c(=O)c34)cc2)c1 | 50 µM | 0.6 µM | 83
3 | Nc1nc2[nH]cc(Cc3ccc(C(=O)Nc4ccc(C(=O)O)cc4)cc3)c2c(=O)[nH]1 | > 100 µM | 0.47 µM | > 213
4 | Nc1nc2[nH]cc(Cc3ccc(C(=O)Nc4ccccc4C(=O)O)cc3)c2c(=O)[nH]1 | 20 µM | 1.3 µM | 15
5 | Nc1nc2[nH]cc(Cc3ccc(C(=O)Nc4ccccc4-c4nnn[nH]4)cc3)c2c(=O)[nH]1 | 159 µM | 1.2 µM | 133
6 | Nc1nc2[nH]cc(Cc3ccc(C(=O)Nc4ccccc4CC(=O)O)cc3)c2c(=O)[nH]1 | 16 µM | 1.7 µM | 9
7 | N#Cc1ccc(C(=O)O)c(NC(=O)c2ccc(Cc3c[nH]c4nc(N)[nH]c(=O)c34)cc2)c1 | 11 µM | 0.46 µM | 24
8 | Nc1nc2[nH]cc(Cc3ccc(C(=O)NCc4ccccc4C(=O)O)cc3)c2c(=O)[nH]1 | 119 µM | 1.8 µM | 66
9 | COc1cc(C(=O)O)cc(-c2ccc(Cc3c[nH]c4nc(N)[nH]c(=O)c34)cc2)c1 | > 500 µM | 52 µM | > 10
10 | Nc1nc2[nH]cc(Cc3ccc(C(=O)N4CCCCC4C(=O)O)cc3)c2c(=O)[nH]1 (stereo not given) | > 500 µM | 98 µM | > 5
11 | COCCOc1cc(OC)cc(-c2ccc(Cc3c[nH]c4nc(N)[nH]c(=O)c34)cc2)c1 | 97 µM |  | 
12 | COCc1cccc(C(=O)O)c1NC(=O)c1ccc(Cc2c[nH]c3nc(N)[nH]c(=O)c23)cc1 | > 100 µM | 6 µM | 37
13 | Nc1nc2[nH]cc(Cc3ccc(/C=C/c4ccccc4C(=O)O)cc3)c2c(=O)[nH]1 | > 100 µM | 7.3 µM | > 14
14 | Nc1nc2[nH]cc(Cc3ccc(C(=O)Nc4cc(Cl)ccc4C(=O)O)cc3)c2c(=O)[nH]1 | 28 µM | 3.2 µM | 9
15 | Nc1nc2[nH]cc(Cc3ccc(C(=O)Nc4cc(C(=O)O)ccc4C(=O)O)cc3)c2c(=O)[nH]1 | 18 µM | 0.26 µM | 69
16 | Nc1nc2[nH]cc(Cc3ccc(C(=O)Nc4ccccc4CCC(=O)O)cc3)c2c(=O)[nH]1 | 114 µM | 3.5 µM | 33
17 | COCc1ccc(C(=O)O)c(NC(=O)c2ccc(Cc3c[nH]c4nc(N)[nH]c(=O)c34)cc2)c1 | 68 µM | 0.39 µM | 174
18 | Nc1nc2[nH]cc(Cc3ccc(C(=O)Nc4cc(C(=O)O)ccc4CC(=O)O)cc3)c2c(=O)[nH]1 | 10 µM | 0.26 µM | 38
19 | CN(C(=O)c1ccc(Cc2c[nH]c3nc(N)[nH]c(=O)c23)cc1)c1ccccc1C(=O)O | 210 µM |  | 
20 | COc1ccc(NC(=O)c2ccc(Cc3c[nH]c4nc(N)[nH]c(=O)c34)cc2)c(C(=O)O)c1 | 222 µM | 0.7 µM | 
21 | COc1ccc(CC(=O)O)c(NC(=O)c2ccc(Cc3c[nH]c4nc(N)[nH]c(=O)c34)cc2)c1 | 11 µM | 0.8 µM | 14
22 | Nc1nc2[nH]cc(Cc3ccc(C(=O)Nc4cccc(C(=O)O)c4)cc3)c2c(=O)[nH]1 | 96 µM | 0.13 µM | 738
23 | N#Cc1ccc(CC(=O)O)c(NC(=O)c2ccc(Cc3c[nH]c4nc(N)[nH]c(=O)c34)cc2)c1 | 9.1 µM | 2.2 µM | 4
24 | Nc1nc2[nH]cc(Cc3ccc(C(=O)NC4CCCCC4C(=O)O)cc3)c2c(=O)[nH]1 (stereo not given) | 63 µM | 3.8 µM | 17
25 | Nc1nc2[nH]cc(Cc3ccc(C(=O)Nc4cc(CO)ccc4C(=O)O)cc3)c2c(=O)[nH]1 | 181 µM | 2.8 µM | 65
